PubChem BioAssay AID1885 (Broad Institute, 2009)
Several values for one entry are separate records, joined by “and”; a condition that tells them apart may be missing. Equal values may be shown once. The whole screen tested about 300,000 compounds, of which about 4,400 (1.5%) were called active.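 How the source made its calls: active means mean inhibition across valid replicates above about 55% (limit read from the data); inconclusive means mean below that limit but half or more replicates reach it; inactive means mean below it, under half of replicates reach it.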 What follows is part of a selection rich in actives, with near analogues and random picks from the rest. The source holds several records for some structures; these can differ, active in one and inactive in another.

Experiment: inhibitors of intracellular T. cruzi growth, primary screen, luminescence, NIH3T3 host cells (AID 1885);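 further: signal also drops with host cell toxicity which is not excluded here; 0% = plate median of DMSO wells and 100% = zero luminescence signal; higher percent means less beta-gal luminescence so fewer parasites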
Details: T. cruzi beta-gal in NIH3T3, luminescence, 90 h; stronger effect = higher value; concentration not given here
Procedure, shortened: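 System: NIH/3T3 fibroblasts plus reporter T. cruzi. Medium: DMEM plus 2% FBS. Probe or stimulus: 5000 reporter trypomastigotes per well. Compound: single 50 nL compound addition per well in DMSO. Incubation: co-culture of at least 90 h after 3 h attachment. Detection: GalScreen β-gal luminescence, detergent lysis, 60 min. Evaluation: parasite load inhibition, %.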

SMILES	inhibition
CCOC(=O)/C(=C\c1ccc([N+](=O)[O-])cc1)C(=O)c1cc(C(C)=O)c(Nc2ccccc2)s1	55.8% (active)
CC(C)(C)S(=O)(=O)c1ccccc1-c1noc(-c2ccccc2)c1C(N)=O	-8.06% (inactive)
COc1cccc(NC(=O)NCc2ccc(F)cc2)c1	1.25% (inactive)
COc1ccc(-c2cc(C(=O)N(C)CC(=O)Nc3ccccc3Cl)c3ccccc3n2)cc1OC	9.44% (inactive)
COc1ccc(CN2CCCC(C(=O)N3CCCCC3)C2)cc1 (stereo not drawn)	27.2% (inactive)
O=C1C=C(c2ccc(Cl)cc2)C(=O)N1Nc1ccccc1	44.2% (inactive)
CCCCn1c(N)c(N(CCOC)C(=O)c2cccc(S(=O)(=O)N3CCCCC3)c2)c(=O)[nH]c1=O	-8.61% (inactive)
COc1cc(/C=N/NC(=O)CNC(=O)c2ccncc2)ccc1OC(C)=O	-4.41% (inactive)
CCOC(=O)C1=C(c2ccccc2)N=C2SCC(=O)N2C1c1ccc(O)c(OC)c1 (stereo not drawn)	-14.5% (inactive)
Cn1c(=O)n(C)c2cc(NS(=O)(=O)c3ccc(F)cc3)ccc21	2.2% (inactive)
O=C(O)c1ccccc1CSc1nc2ccccc2s1	-11.7% (inactive)
COCCN1C(=O)N(c2ccc(Cl)cc2)C(=O)C1CC(=O)Nc1cc(OC)cc(OC)c1 (stereo not drawn)	-12.9% (inactive)
c1ccc(Cc2ccc(OCCn3ccnc3)cc2)cc1	28.2% (inactive)
O=C(C1=C[C@H](C2CC2)C[C@H](OCc2ccc(CO)cc2)O1)N1CCN(Cc2ccccc2)CC1	59.7% (active)
CN(C)CCCN(C(=O)c1ccc(S(=O)(=O)N2CCCCCC2)cc1)c1nc2ccc(Br)cc2s1	23.2% (inactive)
Cc1cc(C)c2nc(SCCC#N)nc(C)c2c1	1.26% (inactive)
COc1ccc(-c2noc(COc3ccc(Cl)c(C)c3)n2)cc1	-9.09% (inactive)
Cc1nc2nc(CSc3nc4ccccc4s3)cc(=O)n2[nH]1	-6.18% (inactive)
c1ccc2c(c1)C(=NC1CCCCC1)NC2=NC1CCCCC1	55.5% (active)
O=C(N/N=C/c1ccccn1)c1cccnc1	3.75% (inactive)
Cc1c(-c2ccccc2)nc(N)c(C#N)c1-c1cccs1	0.738% (inactive)
Cc1ccc(C(=O)N2CCC(n3nccc3NC(=O)Nc3cccc(F)c3)CC2)cn1	-8.51% (inactive)

SMILES	inhibition
CCCS(=O)(=O)N1CCN=C1SCc1cccc(F)c1	6.03% (inactive)
O=C(CSc1cccc2cccnc12)N/N=C/c1cccnc1	64.7% (active)
O=C1N[C@@H](Cc2ccccc2)C(=O)N2[C@H]1C[C@]1(Br)c3ccccc3N(S(=O)(=O)c3ccccc3)[C@H]21	-12.8% (inactive)
Cn1c(CCN2CCCC2)nc2cc(NS(=O)(=O)c3ccccc3)ccc21	9.31% (inactive)
CCOC(=O)c1cnc(-c2ccccc2)nc1Oc1ccc(C)cc1	7.98% (inactive)
COc1ccc(CCNC(=O)c2cc3sccc3n2C)cc1OC	-11.3% (inactive)
Cc1c(NC(=O)CSc2nnnn2-c2ccc(C(=O)O)cc2)c(=O)n(-c2ccccc2)n1C	-12.6% (inactive)
N=c1oc2ccccc2cc1C(=O)NCc1ccccc1	-12.9% (inactive)
COC(=O)COc1ccc2c(c1C)O/C(=C\c1ccco1)C2=O	0.57% (inactive)
O=C(COC(=O)c1c2c(nc3ccccc13)/C(=C\c1cccs1)CCC2)Nc1ccccc1Cl	54.9% (active)
COc1ccc2cc(S(=O)(=O)Nc3ccccn3)ccc2c1	4.63% (inactive)
COc1ccccc1CC(NC(C)=O)C(=O)NC1CCN(C(=O)Nc2ccccc2Cl)CC1 (stereo not drawn)	-13.9% (inactive)
Cc1ccc(S(=O)(=O)CCC(=O)Nc2nnc(CC(C)C)s2)cc1	-32% (inactive)
Cc1cc(C)c(-c2c(O)c3ccccc3n(C)c2=O)c(C)c1	-3.11% (inactive)
CC(=O)CC(CC(=O)NC1CCCCC1)c1ccccc1 (stereo not drawn)	-21.8% (inactive)
COc1cccc(Cn2cc(/C=N/NC(=O)c3cc(O)cc(O)c3)c3ccccc32)c1	-8.85% (inactive)
COc1ccc(-c2c(NC(=O)c3ccco3)oc3ccc(Cl)cc3c2=O)cc1	-16.1% (inactive)
COc1ccc(Cl)cc1NS(=O)(=O)c1cccc(C(=O)NC2CCC(O)CC2)c1 (stereo not drawn)	3.45% (inactive)
CCN(C(=O)COC(=O)C1CCN(S(=O)(=O)c2ccc(C)c(C)c2)CC1)C1CCS(=O)(=O)C1 (stereo not drawn)	-2.19% (inactive)
Cc1ccc(C(=O)NC(=S)NCc2cccnc2)cc1	14.1% (inactive)
O=C(Nc1ccc(S(=O)(=O)N2CCCC2)cc1Cl)C1=COCCO1	-14.4% (inactive)
NC(=S)Nc1c(Cl)cccc1Cl	-4.22% (inactive)

SMILES	inhibition
Oc1ccc2ccccc2c1N=Nc1nccs1	71.1% (active)
CCN1C(=O)[C@H]2[C@@H](c3ccc(-c4ccc(F)cc4)cc3)N[C@@](Cc3ccccc3)(C(=O)OC)[C@H]2C1=O	41.5% (inactive)
COc1cccc2sc(N(CCCN(C)C)C(=O)CCS(=O)(=O)c3ccccc3)nc12	-2.98% (inactive)
Cc1ccccc1C(=O)NNC(=O)CN1C(=O)c2ccccc2C1=O	-15.4% (inactive)
CSc1ccc(/C=C2\NC(=O)NC2=O)cc1	-13.1% (inactive)
Brc1ccc(-c2csc(N/N=C/c3ccc4c(c3)OCO4)n2)cc1	31.5% (inactive)
CN(CC(=O)Nc1ccccc1Cl)C(=O)c1ccccc1SCC(=O)N1CCCC1	2.13% (inactive)
O=C(Nc1ccccc1C(=O)Nc1ccncc1)c1ccc([N+](=O)[O-])cc1	31.4% (inactive)
O=C(N/N=C/c1cc(Br)c(O)c([N+](=O)[O-])c1)C(O)(c1ccccc1)c1ccccc1	-7.65% (inactive)
Cc1cccc(OCC(O)CN2CCN(CCN3C(=O)c4cccc5cccc(c45)C3=O)CC2)c1C (stereo not drawn)	67.1% (active)
CC1(c2cccc([N+](=O)[O-])c2)CC(C)(C)N(C(=O)c2ccccc2)c2ccccc21 (stereo not drawn)	37.9% (inactive)
CCN1CCN(CCNC(=O)c2ccc3c(c2)NC(=O)/C(=C\c2ccc(OC)c(OC)c2)S3)CC1	11.8% (inactive)
CCc1c(C)nc2c(-c3ccccc3)c(C)nn2c1Nc1ccc(NC(C)=O)cc1	54.5% (active)
O=C(NCc1ccncc1)NC12CC3CC(CC(C3)C1)C2	-15.8% (inactive)
Cc1c(C(=O)OCC(=O)N2CCCC2=O)oc2ccccc12	-3.64% (inactive)
CCC(C)(C)n1nnnc1C(c1cccs1)N1CCN(c2nc3ccccc3s2)CC1 (stereo not drawn)	66.6% (active)
Clc1ccc(C[n+]2cc(-c3ccccc3)n3c2CCC3)cc1	27.8% (inactive)
CC1=C/C(=N\OS(=O)(=O)c2ccccc2)C=CC1=O	68.7% (active)
COc1ccccc1C(c1nnnn1C(C)(C)C)N1CCN(Cc2ccccc2)CC1 (stereo not drawn)	-3.59% (inactive)
C/C(=N\NC(=O)c1ccccc1F)c1ccccn1	23.5% (inactive)
COc1cc(NC(=O)CSc2ccc(-c3cccnc3)nn2)cc(OC)c1	1.76% (inactive)
O=C(c1ccncc1)N1CCN(S(=O)(=O)c2cccc([N+](=O)[O-])c2)CC1	25.7% (inactive)

SMILES	inhibition
CCCCN(C)CCCNC(=O)c1cc(-c2cccs2)nc2ccccc12	63.8% (active)
CCN(CC(=O)NCc1cccs1)S(=O)(=O)c1ccc(NC(C)=O)cc1	-2.26% (inactive)
O=C(CSc1ncnc2c1nnn2Cc1ccc(F)cc1)NC1CCCC1	59.1% (active)
Cc1nnc(N/N=C/C2CC=CCC2)[nH]c1=O (stereo not drawn)	0.195% (inactive)
COc1ccc(CNC(=O)C2CCN(C(=O)c3ccccc3)CC2)cc1	-1.19% (inactive)
Cc1ccc(-c2nnc(SCC(=O)N/N=C/c3cccs3)n2-c2ccc(C)cc2)cc1	12.8% (inactive)
CN1CCc2nc(SC(C(=O)O)c3ccccc3)c(C#N)c(-c3cccs3)c2C1 (stereo not drawn)	64.4% (active)
CCc1ccccc1NC(=O)NCCN1CCCCC1	1.39% (inactive)
CC(=O)Nc1ccc(NC(=O)CSC2=NS(=O)(=O)c3ccccc3N2)cc1	0.486% (inactive)
O=C(CCCN1C(=O)/C(=C\c2ccco2)SC1=S)Nc1cccc2ccccc12	-4.25% (inactive)
O=C(CCNC(=O)c1ccc(Br)cc1)Nc1cccc(S(=O)(=O)N2CCCCC2)c1	3.39% (inactive)
C=CC1=C(C(=O)O)N2C(=O)[C@@H](NC(=O)/C(=N/OCC(=O)O)c3csc(N)n3)[C@H]2SC1	-7.4% (inactive)
O=C(CCCCCn1c(=S)[nH]c2cc3c(cc2c1=O)OCO3)N1CCN(c2ccc(F)cc2)CC1	7.91% (inactive)
O=S(=O)(NC1CCCCC1N1CCN(c2ccccc2F)CC1)c1ccccc1 (stereo not drawn)	20.8% (inactive)
COC(=O)C1=C(C)Nc2ncnn2C1c1cccnc1 (stereo not drawn)	17.7% (inactive)
COc1cc(C(=O)NCC(=O)NCCSc2ccc(Br)cc2)cc(OC)c1OC	-6.77% (inactive)
COc1ccc(CCN(C)C(=O)C2CCCN(Cc3ccc(OC)c(OC)c3)C2)cc1OC (stereo not drawn)	66.2% (active) and 34.7% (inactive)
COc1ccc(-c2cc(C(F)(F)F)nc(S(C)(=O)=O)n2)cc1OC	60.3% (active)
Oc1c(CN2CCN(c3ccc(F)cc3)CC2)cc(Cl)c2cccnc12	59.9% (active)
CC(Oc1ccccc1[N+](=O)[O-])C(=O)N/N=C/c1ccoc1 (stereo not drawn)	-8.31% (inactive)
O=C(Cn1cnc2cc([N+](=O)[O-])ccc2c1=O)NC(=O)NCc1ccccc1	62.3% (active)
O=C(CSc1nnnn1-c1ccc(O)cc1)N1N=C(c2ccc3ccccc3c2)CC1c1ccccc1 (stereo not drawn)	71.2% (active)
